T cruzi inh = T. cruzi replication inhibition. inhibition, % (concentration not given with the values). T. cruzi beta-gal in NIH3T3, luminescence, 90 h. actives 1.4% (n = 300,000). AID 1885;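 active means mean inhibition across valid replicates above about 55%, limit read from the data; inconclusive means mean below that limit but half or more replicates reach it; inactive means mean below it, under half of replicates reach it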;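 further: signal also drops with host cell toxicity which is not excluded here; 0% = plate median of DMSO wells and 100% = zero luminescence signal; higher percent means less beta-gal luminescence so fewer parasites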
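System: NIH/3T3 fibroblasts plus reporter T. cruzi. Medium: DMEM plus 2% FBS. Probe or stimulus: 5000 reporter trypomastigotes per well. Compound: single 50 nL compound addition per well in DMSO. Incubation: co-culture of at least 90 h after 3 h attachment. Detection: GalScreen β-gal luminescence, detergent lysis, 60 min. Evaluation: parasite load inhibition, %.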
CSC inhib = cancer stem cell inhibition | cancer stem cell-like cells viability, luminescence | actives 1.1% (n = 300,000) | inhibition, % at 7.5 µM; in the data active means inhibition above about 75%; inconclusive means no clear call, values can overlap the other calls; tested in HMLE shEcad cells
Beta apoptosis = beta cell apoptosis inhibition; protection from apoptosis, % (concentration not given with the values); INS-1E cytokine-induced death, ATP luminescence, 48 h; percent of positive-control rescue, neutral wells zero; actives 0.8% (n = 300,000);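 active means Every replicate reaches about 75%, or at least half do and their mean reaches it too, limit read from the data; inconclusive means At least half of replicates reach the limit but their mean does not; inactive means Under half of replicates reach the limit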;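 further: 0% = cytokine-treated negative control wells and 100% = positive control rescue; higher means more ATP so stronger rescue from cytokine killing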
Efflux pump mplx = antifungal efflux pump inhibition, Nile Red retention; S. cerevisiae Candida pump triplex; inhibition, % at 10 µM; actives 0.44% (n = 330,000); AID 485275;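 active means plate passing quality check with inhibition over a set limit, or well fluorescence over plate mean plus 4 SD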;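 further: Nile Red retained in pooled yeast measured as flow cytometry median fluorescence; 0% = buffer negative control and 100% = Enniatin B positive control; higher means more Nile Red kept so more efflux inhibition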
SUMO Mot1 rescue = inhibitors of SUMOylation pathway: yeast Mot1-301 growth rescue; S. cerevisiae Mot1-301 growth rescue, ATP luminescence, 38.5C; percent above DMSO median, 100 means doubled; growth rescue, % at 18.8 µM; actives 1% (n = 320,000);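 active means every valid replicate shows activation above 250% relative to neutral control wells; inactive means the rest, any valid replicate at or below 250%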;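 further: OY570 slx delta 5 strain wells were the positive control but not used for scaling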
WT yeast gro inh = growth inhibition of WT yeast, mitochondrial fusion screen; mitochondrial fusion phenotypic screen, WT strain; inhibition, % at 10 µM; actives 2.1% (n = 190,000); in the data active means inhibition above about 58%; tested in S. cerevisiae
Yeast Mot1 SUMO = SUMO pathway inhibitors in yeast Mot1-301 growth; 2,300 tested, under 10 active; S. cerevisiae Mot1-301 galactose growth, ATP luminescence, 24 h; -100 = growth of slx-deleted rescue strain; growth activity, percent, % at 42 µM; shares compounds with SUMO Mot1 rescue;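 active means Signal drops as the depositor expects, and the fitted half-maximal dose is no more than ten times the top valid tested dose; inconclusive means Poor fit, or a flat curve whose signal drops by 30% to 70%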;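 further: more negative values mean stronger growth rescue toward the control strain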
* = called active by the depositor; ? = inconclusive; / = not tested or not shown; + = active, no number; ! = not confirmed by another sample. Sampled rows, rich in hits. Any-hit rate of the full collection: about 4.8%.

SMILES	T cruzi inh	CSC inhib	Beta apoptosis	Efflux pump mplx	SUMO Mot1 rescue	WT yeast gro inh	Yeast Mot1 SUMO
CCC1CCCCN1C(=O)CSc1nnc(CNC(=O)c2ccco2)o1 (stereo not given)	-2	-9	-13	0	361*	7	0
CCCc1ccc(S(=O)(=O)NCCc2ccncc2)cc1	-53	-1	10	0	541*	4	0
CN1/C(=C\C(=O)COC(=O)c2ccc([N+](=O)[O-])o2)C(C)(C)c2ccccc21	17	36	-5	0	428*	94*	-1
O=C(COC(=O)[C@@H]1CC(O)CN1S(=O)(=O)c1ccccc1[N+](=O)[O-])Nc1ccc2ccccc2c1 (stereo not given in full)	-1	4	/	0	495*	2	0
CN(C)CCCN(Cc1ccccc1)C(=S)Nc1ccc(F)c(Cl)c1	27	-7	-12	0	608*	8	0
CN(C)CCNC(=O)/C(=C/c1ccc(-c2cccc(Cl)c2)o1)NC(=O)c1ccccc1	21	3	16	0	15	-5	/
O=C(Nc1cccnc1)c1cccc(-c2cc3ccccc3oc2=O)c1	-5	-8	6	0	31	1	/
O=C(Nc1ccc(Cl)cc1)C1C2CCCCC21 (stereo not given)	45	21	5	1	-7	/	/
Cc1onc(-c2ccccc2)c1C(=O)N/N=C/C=C/c1ccccc1	-8	13	3	0	382*	/	2
CSc1ccccc1NC(=O)COc1nsnc1N1CCOCC1	-4	-2	-2	0	413*	/	0
COc1c2ccoc2nc2c(OC)c(OC[C@@H](O)C(C)(C)O)ccc12	/	-6	3	0	724*	/	-1
C#CCn1c(=NC(=O)CN2C(=O)CCC2=O)sc2cccc(OC)c21	-10	-1	-6	0	+	/	1
Cc1cc(Cl)c2oc(C(=O)NC3CCC(O)CC3)c(C)c2c1 (stereo not given)	6	-3	-1	0	+	/	0
CCN(CC(=O)Nc1ccc(Cl)c(C(F)(F)F)c1)CC(=O)NC1CCS(=O)(=O)C1 (stereo not given)	-1	-5	4	0	-5	-3	/
CCCCOc1ccc(C(=O)NCC(=O)NC2CCCCC2)cc1	/	/	5	0	-10	/	/
COc1ccc(Br)cc1CNc1ccc(S(N)(=O)=O)cc1	-11	-13	-9	0	1	-10	/
CCCCC(O)(CCCC)C(=O)NN(C(=O)OC)c1ccc(C)cc1	-8	-10	-3	0	446*	/	0
COc1ccccc1/C=C/C(=O)OCC(=O)Nc1cc(C(F)(F)F)ccc1N1CCOCC1	21	/	/	/	/	1	/
C/C=C/C(=O)N1c2ccc(C)cc2C(C)=CC1(C)C	-6	0	-2	0	962*	/	1
O=C(CCNS(=O)(=O)c1ccc(Cl)cc1)Nc1ccncc1	13	9	-8	0	116	/	/
N#C/C(=C\Nc1ccc2c(c1)OCCO2)c1nc2ccccc2[nH]1	38	32	9	0	935*	-6	-1
CC(=O)CCCCn1cnc2c1c(=O)n(C)c(=O)n2C	-13	-11	6	0	18	4	/
O=C(N/N=C/c1cccc([N+](=O)[O-])c1)C1COc2ccccc2O1 (stereo not given)	1	0	-3	0	678*	0	0
COc1ccccc1C(=O)OCC(=O)NC(=O)NCc1ccccc1	-8	10	-5	0	891*	7	1
C=CCSC1=C(C#N)C(c2ccc(C(C)C)cc2)CC(=O)N1 (stereo not given)	-11	6	/	0	405*	14	1
SMILES	T cruzi inh	CSC inhib	Beta apoptosis	Efflux pump mplx	SUMO Mot1 rescue	WT yeast gro inh	Yeast Mot1 SUMO
COc1cc(CNCc2cc(OC)c(OC)c(OC)c2)cc(OC)c1	-15	-5	9	0	-6	/	/
COc1ccc(O)c(C(=O)c2cc(C(=O)NCCc3ccccc3)c(=O)n(CCc3ccccc3)c2)c1	53	6	/	-1	-23	30	/
O=C(O)c1ccc(N=C2NC(=O)C(CO)(CO)S2)cc1	-1	-7	0	0	767*	/	0
CC(C)N(Cc1ccccc1)C(=S)NCc1ccccc1	4	-27	-7	0	2	34	/
Cc1cc(C)c(C(=O)/C=C/C=C/c2ccccc2)c(=O)[nH]1	8	1	-1	0	3	2	/
COCCCn1c(=O)c2ccccc2n(Cc2ccccc2C)c1=O	15	-5	/	0	455*	/	0
COc1cc(CNCCN2CCOCC2)ccc1OCc1ccccc1Cl	36	62	-16	0	453*	-15	0
Cc1ccc(S(=O)(=O)N2CCC(=O)N(C(COCc3ccc(Cl)cc3)Cc3ccccc3)CC2)cc1 (stereo not given)	27	20	49	0	8	27	/
O=C(NCc1cccnc1)C(=O)N/N=C/c1ccc([N+](=O)[O-])cc1	1	-4	1	0	-1	-4	/
CC(C)NC(=O)NC(=O)CSc1nnc(COc2ccccc2Cl)o1	-9	7	0	0	-3	14	/
CC(=O)c1c(C)[nH]c(C(=O)OCc2c(F)cccc2Cl)c1C	7	/	-6	0	7	-5	/
COc1cc2c(=O)n(CCC(=O)NCC3CCCO3)c(=O)n(CC(=O)Nc3ccccc3C)c2cc1OC (stereo not given)	3	/	-1	0	444*	/	0
Cc1nn(C)cc1C(=O)Nc1cc(Oc2ccc(Cl)cc2)cc([N+](=O)[O-])c1	36	-1	5	0	8	7	/
COc1cc(OC)c2c(-c3ccccc3)cc(=O)oc2c1C(CCN1CCCC1)c1ccc2c(c1)OCO2 (stereo not given)	32	15	3	0	-3	/	/
Nc1cccc2c1C(=O)N(c1ccccc1)C2=O	-29	-3	/	0	668*	26	0
Cc1ccnc(SC2CC(=O)N(c3ccc(Cl)cc3)C2=O)n1 (stereo not given)	-12	18	-2	0	12	/	/
CCOc1cc(-c2sc(Nc3ccc(CC)cc3)n[n+]2-c2ccccc2)ccc1OC	/	-12	2	0	1	/	/
O=C(NCc1ccccc1)c1cccc(COc2ccc(Cl)cc2)c1	5	21	9	0	+	50	1
N#Cc1c(NCCN)nc(-c2ccco2)c2c1CCCC2	8	7	16	0	3	22	/
CCn1ncc(Br)c1C(=O)Nc1ccc(OC(F)(F)F)cc1	-1	-2	-1	0	451*	/	-1

Screening results from PubChem.
